# Bioassay records (PubChem BioAssay)
# CHRM4 PAM: potentiates acetylcholine response at human M4 receptor; 360,000 compounds, 0.4% hits; AID 624126; activation, % at 3 µM; CHO-K1 hM4/Gqi5, Fluo-8 calcium fluorescence, ACh EC20; 0% = ACh EC20, 100% = maximal ACh;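 active means activation above its plate's cutoff, the mean activation of sample wells plus 3 SD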
# Target sequence (P08173 whole entry, looked up): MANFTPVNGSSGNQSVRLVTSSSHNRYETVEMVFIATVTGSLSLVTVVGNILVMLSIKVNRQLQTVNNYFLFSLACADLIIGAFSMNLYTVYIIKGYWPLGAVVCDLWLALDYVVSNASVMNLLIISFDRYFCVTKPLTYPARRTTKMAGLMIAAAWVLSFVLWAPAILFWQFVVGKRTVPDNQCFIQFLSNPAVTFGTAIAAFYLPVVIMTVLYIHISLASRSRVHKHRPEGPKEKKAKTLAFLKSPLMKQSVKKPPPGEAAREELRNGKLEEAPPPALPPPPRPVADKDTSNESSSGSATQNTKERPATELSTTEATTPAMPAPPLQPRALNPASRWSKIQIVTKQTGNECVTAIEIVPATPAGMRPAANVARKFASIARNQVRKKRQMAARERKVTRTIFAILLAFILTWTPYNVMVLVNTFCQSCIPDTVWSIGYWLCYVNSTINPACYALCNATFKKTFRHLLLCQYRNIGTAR
# M5 PAM: CHRM5 positive allosteric modulation; P08912; 360,000 compounds, 0.3% hits; activation, % at 3 µM; AID 624038; CHO-K1 hM5, Fluo-8 calcium, ACh EC20 PAM; 0% = ACh EC20, 100% = ACh EC100;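 active means activation above the run cutoff, the mean activation of all test compounds plus 3 SD, cut at about 18% in these data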
#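 Measured by: Fluo-8 calcium fluorescence; material: human M5 receptor in CHO-K1 cells; schedule: Post-acetylcholine fluorescence recording 140 s; benchmarks: low control EC20 acetylcholine (0%), high control EC100 acetylcholine (100%); read-out: Max/basal fluorescence ratio as % of EC20–EC100 ACh window; compound: single dose, 3 µM nominal final test concentration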
# M4 antag: antagonists of human muscarinic M4 receptor (CHRM4); AID 624125; P08173; inhibition, % at 3 µM; CHO-hM4 cells, ACh EC80, Fluo-8 calcium fluorescence; 360,000 compounds, 0.73% hits;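 active means inhibition above its plate's cutoff, the mean inhibition of sample wells plus 3 SD, cut at about 27% in these data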;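 further: 0% = acetylcholine EC80 with DMSO and 100% = DMSO without agonist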
# CHRM4 agonist: CHRM4 agonism in calcium assay; activation, % at 3 µM; CHO-K1 hM4/Gqi5, Fluo-8 calcium fluorescence; vehicle 0%, full acetylcholine response 100%; 360,000 compounds, 0.14% hits; P08173;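 active means activation above the run mean over all test wells plus 3 SD, cut at about 32% in these data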;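 further: peak over basal fluorescence ratio per well then scaled between controls; 0% = DMSO wells and 100% = acetylcholine at EC100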
# CHRM5 antagonist: blocks acetylcholine activation of human M5 receptor | 360,000 compounds, 0.59% hits | AID 624040 | P08912 | inhibition, % at 3 µM | CHO-hM5 cells, Fluo-8 calcium fluorescence, ACh EC80;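 active means inhibition above a per-plate cutoff, the mean of that plate's test compounds plus 3 SD, cut at about 27% in these data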;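 further: 0% = acetylcholine EC80 with DMSO and 100% = DMSO without agonist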
# CHRM5 agonist: CHRM5 agonism in calcium assay; CHO-K1 hM5 cells, Fluo-8 calcium fluorescence; 0% DMSO wells, 100% maximal acetylcholine response; 360,000 compounds, 0.19% hits; activation, % at 3 µM; P08912;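 active means activation above the run's mean over test compounds plus 3 SD, cut at about 23% in these data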;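 further: signal is peak over basal fluorescence ratio across the kinetic read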
# The depositor's hits bear a star. A selection: hits, their analogues and other compounds. The true share with any hit is near 1.8%.
SMILES,CHRM4 PAM,M5 PAM,M4 antag,CHRM4 agonist,CHRM5 antagonist,CHRM5 agonist
Cc1ccc(Nc2ncnc(N)n2)cc1,-4,-4,-7,0,12,-1
COC(=O)C(C)SC1=N/C(=C/c2ccc(-n3cncn3)cc2)C(=O)N1 (stereo not given),9,-1,-4,0,7,-3
CC(C)N(CC#CCC(O)(c1ccccc1)C1CCCC1)CCO (stereo not given),-17,-19,14,2,47*,-9
CSc1cccc(NC(=S)N(CCN(C)C)C(C)c2ccncc2)c1 (stereo not given),3,0,7,4,7,2
CCOC(=O)C(NC(=O)c1ccccc1)(OCC1(CC)COC1)C(F)(F)F (stereo not given),-5,-1,-3,0,-1,-2
Brc1cccc(OCCCCN2CCCCC2)c1,-39,-20,53*,3,21,-7
Cc1ccc(S(=O)(=O)N2CCN(C(=O)CSc3ccc(F)cc3)CC2)cc1,32*,19*,24,15,29*,0
COc1ccc(CCNC(=O)CN2CCN(Cc3ccccc3F)C2=O)cc1OC,14,5,10,0,7,2
N#C/C(=C/c1ccc(N2CCOCC2)o1)C(=O)Nc1ccccc1,-16,-21,13,54*,27*,43*
COc1ccc(-n2ncc3c(N4CCC(C)CC4)ncnc32)cc1,4,-6,-7,0,4,2
CCn1c(SCC(=O)NC2CC2)nnc1C(C)Oc1ccccc1 (stereo not given),1,2,0,1,2,-2
O=C(N/N=C/c1ccc(F)cc1)c1ccc(OCc2ccccc2)cc1,-3,-3,12,1,1,-2
COc1cccc(NC(=O)Nc2ccc(C)c(Cl)c2)c1,-10,-20,3,13,33*,4
CCNC(=S)NNC(=O)CC(C)C,-3,7,0,1,-6,-2
CC(=O)c1ccc(-c2cnc3c(NC=O)cc(-c4ccccc4Oc4ccccc4)cn23)cc1,-6,-9,6,2,3,0
O=C(c1ccc([N+](=O)[O-])cc1)N(Cc1ccc(Cl)cc1)N1C(=O)CCCC1=O,3,-3,3,3,-2,-1
COc1cc2c(cc1NC(=O)CN1C(=O)NC3(CCc4ccccc43)C1=O)oc1ccccc12 (stereo not given),3,-6,38*,12,7,-1
c1ccc(-c2csc(Nc3ccccn3)n2)cc1,4,14,0,-1,-8,13
Oc1ccc(Cl)c(CN2CCN(c3ncc(Cc4ccccc4)cn3)CC2)c1,-8,-3,6,3,4,-3
Cc1ccc(S(=O)(=O)N2CCCC2C(=O)NCc2ccccc2Cl)cc1 (stereo not given),0,19*,2,1,-16,3
Cc1ccccc1NC(=O)CC1SC(=NC2CCCCC2)NC1=O (stereo not given),4,-2,-1,1,-5,-3
CCC(C)N(CCNC(=O)CC1Oc2ccccc2NC1=O)C1CCCCC1 (stereo not given),-14,-10,45*,0,9,-6
N#Cc1c(N)c(C#N)c(-c2ccc3c(c2)OCO3)c2c1CCCC2,39*,23*,1,0,-18,-3
Nc1nc(Nc2ccccc2)sc1C(=O)c1ccccc1,12*,9,-19,13,-1,33*
Cc1ccc(C)c(OCc2cc(C(=O)N(C)Cc3nccs3)no2)c1,-4,-8,9,6,28*,-4
SMILES,CHRM4 PAM,M5 PAM,M4 antag,CHRM4 agonist,CHRM5 antagonist,CHRM5 agonist
CCN(CC)CCOC(=O)C1(c2ccc([N+](=O)[O-])cc2)CCCC1,-17,-19,49*,2,84*,-2
COc1ccc(CCC(C)N2CCC(CO)(Cc3ccccc3)CC2)cc1 (stereo not given),-10,-5,33*,4,3,-19
CN(C)CCCNc1oc(/C=C/c2ccccc2)nc1C#N,4,32*,-5,1,24,3
Nc1nc2ccccc2cc1C(=O)NCc1ccc(-c2ccccc2)cc1,-4,-17,19,17,31*,10
CCCCOC(=O)CSc1nc(N)c(C#N)c(-c2ccc(OCC)cc2)c1C#N,-4,0,9,0,6,-1
Cc1[nH]c2ccccc2c1/C=N/NC(=O)c1cc(-c2ccccc2)n[nH]1,-7,-4,10,4,0,4
COc1ccc(Nc2ncnc3sccc23)cc1,4,1,-3,2,20,-1
Cc1cc(C)n2nc(SCC(=O)N3CCC(C)CC3)nc2n1,1,3,0,1,19,-1
CCn1c(=O)n(CC)c2cc(NC(=O)c3ccccc3Cl)ccc21,-3,20*,6,0,-21,9
CCN1CCC2(CC1)N=C(c1ccc(F)cc1)C(=S)N2C(=O)c1ccc(C(C)(C)C)cc1,-10,-19,18,2,76*,-8
Cc1cccc(CS(=O)(=O)c2ncc(Cl)c(C(=O)NCc3ccc4c(c3)OCO4)n2)c1,-16,1,33*,5,12,-4
O=c1ccc2ccc(O)cc2o1,-2,-4,5,0,4,0
CCOC(=O)CC1(CCc2ccccc2)Oc2ccccc2N1S(=O)(=O)c1ccc(C)cc1 (stereo not given),12,-4,-8,3,-12,1
O=C(Nc1ccc(F)cc1)C1CCCN(S(=O)(=O)c2cccc3nonc23)C1 (stereo not given),3,1,-18,3,5,-1
COc1ccc(-c2cnc(C(O)c3ccc(CN4CCCCC4)cc3)[nH]2)cc1 (stereo not given),0,-2,-19,0,-4,-3
Cc1cccc(NC(=O)C2(c3ccc([N+](=O)[O-])cc3)CCCC2)c1,-6,-19,-5,5,-8,-6
CN(C)CCNc1ccc(Cl)cc1[N+](=O)[O-],-13,-19,9,1,30*,-10
Cc1ccc(C)c(CNS(=O)(=O)c2c(C)[nH]c(C)c2C(=O)N2CCCCC2)c1,14,19*,2,1,-18,1
CCN(CC(=O)Nc1c(F)cccc1F)C(=O)/C=C/c1cn(Cc2ccccc2)nc1-c1cccnc1,1,-6,7,2,27*,-3
O=C(CNC(=O)c1ccccc1F)N/N=C/c1cn[nH]c1-c1ccccc1,-12,-21,17,3,29*,-9
Cc1ccccc1C(=O)NC1CCN(CC(=O)Nc2ccccc2)CC1,4,3,5,2,2,3
c1ccc(Sc2ccccc2CN2CCCC2)cc1,-15,-34,39*,1,74*,-20
CC(CN1CCOCC1)OC(=O)C(C)(c1ccccc1)c1ccccc1 (stereo not given),2,-20,-12,0,9,-14
CCC(=O)N(CC)c1nc(-c2ccc(OC)cc2)cs1,-22,-7,9,59*,8,4
